MC4R barr agon – MC4R agonists recruiting beta-arrestin, primary screen, cell-based, luminescence, agonist arm of biased-ligand search. U2OS MC4R beta-arrestin complementation; percent of melanotan II response, DMSO zero. AID 540308, 2011. hit rate 0.98% among 360,000. activation, % at 8.9 µM;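 active = activation above a per-plate cutoff, the mean activation of sample wells on that plate plus 3 SD, cut at about 8% in these data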
MC4R antag cAMP – MC4R antagonists of cAMP signaling, primary screen, cell-based, TR-FRET, antagonist arm of biased-ligand search. MC4R-expressing cells, MTII-stimulated cAMP, LANCE TR-FRET. Melanocortin receptor 4 (Homo sapiens), P32245. hit rate 0.48% among 360,000. inhibition, % at 6.5 µM;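 active = inhibition above its plate's cutoff, the mean of tested wells on that plate plus 3 SD, cut at about 29% in these data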
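System: U2OS-MC4R stable cell line; Technique: Eu-cAMP/anti-cAMP TR-FRET, emission 671 nm; Repeats: single well per compound; Also added: Melanotan II; Dosing: one concentration, 6.5 µM nominal; Schedule: 30-min compound, 1-h challenge, 1-h detection, room temperature.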
TMEM16A act – TMEM16A chloride channel activators or potentiators, primary screen, cell-based, HTS. hit rate 0.3% among 340,000. B-score at 10 µM. HEK293 TMEM16A/YFP-H148Q/I152L, iodide quench fluorescence; stronger effect = lower value;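 active = fluorescence-ratio B-score plate-corrected deviation score at least 3 library SD below zero, with starting fluorescence score within 5 deviations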;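 also: channel opened by trigger with iodide after compound preincubation; score built on the fluorescence ratio of max minus min over baseline; more negative score means more quench and so TMEM16A activation or potentiation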
HTR2A ag – mouse Htr2a agonists via beta-arrestin recruitment, primary screen, cell-based, luminescence. hit rate 0.66% among 360,000. CHO-K1 mHTR2A beta-arrestin complementation; percent of 30 µM serotonin response. 5-hydroxytryptamine receptor 2A (Mus musculus), P35363. activation, % at 7.6 µM;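 active = activation above a run cutoff, the mean activation of all tested compounds plus 3 SD, cut at about 14% in these data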
Target sequence (P35363 whole entry, looked up): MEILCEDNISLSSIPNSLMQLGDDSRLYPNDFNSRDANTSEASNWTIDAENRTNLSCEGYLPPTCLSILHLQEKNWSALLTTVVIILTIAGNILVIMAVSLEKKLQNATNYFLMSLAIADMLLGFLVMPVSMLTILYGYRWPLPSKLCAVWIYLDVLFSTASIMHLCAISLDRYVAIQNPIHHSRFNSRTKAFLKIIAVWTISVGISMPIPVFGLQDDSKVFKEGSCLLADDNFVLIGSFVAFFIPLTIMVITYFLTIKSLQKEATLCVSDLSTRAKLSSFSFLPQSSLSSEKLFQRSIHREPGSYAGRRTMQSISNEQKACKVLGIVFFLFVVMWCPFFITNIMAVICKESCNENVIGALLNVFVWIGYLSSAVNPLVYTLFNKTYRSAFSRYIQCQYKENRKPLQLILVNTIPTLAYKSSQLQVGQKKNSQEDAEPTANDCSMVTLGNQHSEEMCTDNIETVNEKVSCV
beta cell repl – inducers of MIN6 beta-cell proliferation, primary screen, ATP luminescence, uHTS | hit rate 0.29% among 330,000 | proliferation, % at 10 µM | MIN6 cells proliferation, ATPlite luminescence, 48 h; cells starved in 0.2% serum; 100% = growth in 10% serum;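 active = compounds whose signal lies at least 3.5 SD above the mean of all wells on their plate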
TMEM16A inh – TMEM16A chloride channel inhibitors, primary screen, cell-based, HTS; normalized B-score (activity score, 25-100; higher = stronger inhibition) at 10 µM; Anoctamin-1 (Mus musculus), Q8BHY3; hit rate 1.2% among 310,000; HEK293 TMEM16A/YFP iodide influx fluorescence, ionomycin; AID 588511, 2011;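 active = ratio plate-corrected score three or more library SD toward inhibition, starting fluorescence score within five deviations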;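 also: score derived from kinetic fluorescence span divided by baseline fluorescence per well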
MOR ag counter – OPRM1 agonists via beta-arrestin recruitment, confirmation, counter-screen for mouse HTR2A agonist project, cell-based, luminescence, single concentration. activation, % at 9.3 µM. shares compounds with HTR2A ag. AID 624380, 2012. hit rate 5.3% among 2,300. U2OS OPRM1 beta-arrestin PathHunter; DMSO 0%, DAMGO 9.3 µM 100%;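 active = mean activation above the mean of DMSO-only wells plus 3 SD, cut at about 0.5% in these data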
HTR2A ag conf – mouse HTR2A agonists, beta-arrestin recruitment, confirmation, cell-based, luminescence, CHO-K1 PathHunter, triplicate; activation, % at 7.6 µM; AID 624381, 2012; hit rate 19% among 2,300; DMSO 0%, 30 µM serotonin 100%; shares compounds with HTR2A ag;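 active = mean activation across triplicates above the hit threshold derived in the original primary screen, cut at about 15% in these data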
A number is an active result; . = inactive; / = no result shown. An excerpt weighted towards active compounds, which were near 3.4% of everything screened.

SMILES | MC4R barr agon | MC4R antag cAMP | TMEM16A act | HTR2A ag | beta cell repl | TMEM16A inh | MOR ag counter | HTR2A ag conf
C/C(CC(=O)Nc1cccnc1)=N\NC(=O)C(C)Oc1ccc(Cl)cc1Cl (centres undefined) | . | . | . | . | . | . | / | /
CC(C)(C)OC(=O)NCc1ccc(NC(=O)c2nc[nH]c2C(=O)N[C@@H](Cc2ccccc2)C(=O)OC(C)(C)C)cc1 | . | . | . | . | . | . | / | /
NC(=O)c1cc(S(=O)(=O)N2CCN(c3cccc(Cl)c3)CC2)cs1 | . | . | . | 15 | . | . | . | .
O=C(Nc1ccccc1C(=O)Nc1nnc(C(F)(F)F)s1)c1ccccc1 | . | . | -6.18 | 14.5 | . | 100 | . | .
Cc1cccc(/C=N/NC(=O)c2ccccc2OCc2cccc(Br)c2)n1 | . | . | . | . | . | . | / | /
CCC(c1nnnn1-c1c(C)cccc1C)N1CCN(C/C=C/c2ccccc2)CC1 (centres undefined) | / | / | / | 27 | / | / | . | 78
Cc1csc(NC(=O)c2ccccc2)n1 | . | . | . | . | . | . | / | /
CC(C)Sc1nc2sc(-c3ccccc3)cc2c(=O)n1N | . | . | . | . | . | . | / | /
COc1ccc2sc(-c3ccccc3OC)c(-c3ccc(OCCN(C)C)cc3)c2c1 | . | . | . | . | / | / | / | /
COc1ccc(CC(=O)OCC(=O)Nc2ncc(Cl)c(C)c2Cl)cc1 | . | . | . | 14.6 | . | / | . | .
CC(C)(C)n1nnnc1C(C1CC1)N1CCN(C/C=C/c2ccccc2)CC1 (centres undefined) | / | / | / | 20 | / | / | . | 35
NCCc1nc(-c2ccccc2)cs1 | . | . | . | 35 | . | . | . | .
Cc1ccc(S(=O)(=O)NNc2c3ccccc3nc3ccc(Cl)cc23)cc1 | . | . | / | . | / | / | / | /
O=C(COC(=O)c1ccccc1NCCO)Nc1ccc(S(=O)(=O)NC2=NCCCCC2)cc1 | . | . | . | 21.7 | / | / | . | .
Cc1nn(-c2ccccc2)c(C)c1C(=O)OCC(=O)Nc1ccccc1Cl | . | . | / | . | / | / | / | /
COc1cc(NC(=O)C2CC(c3ccccc3Cl)=NO2)cc(OC)c1OC (centres undefined) | . | . | . | 18.2 | . | . | . | .
COc1ccc2c(c1)c(=O)oc1cc(OCC(=O)NC3CC3)ccc12 | . | . | . | 15 | . | . | . | .
CCCCN1C(=O)CC2CCOC21C (centres undefined) | . | . | / | 21 | / | / | . | .
COc1ccc(-c2ccc(CN3C(C(C)C)C(=O)N(Cc4cn(Cc5ccco5)nn4)CCS3(=O)=O)cc2)cc1 (centres undefined) | . | . | / | 18 | / | / | . | .
Cc1nc2ncnn2c(C)c1C/C=C/c1ccccc1 | . | . | . | . | . | . | / | /
COC(=O)c1sc(N)c(C(=O)OC)c1COC(=O)CCNS(=O)(=O)c1ccc(C)cc1 | . | . | . | . | . | . | / | /
O=C(OC1CCCCC1=O)c1cc(S(=O)(=O)N2CCOCC2)ccc1F (centres undefined) | . | . | . | 15.3 | . | . | 1.1 | .
CC(C)NC(=O)C(=O)NC1CCCCCC1 | . | . | . | . | . | . | / | /
COCCN=c1scc(-c2cccs2)n1/N=C(\C)c1ccco1 | . | . | . | . | . | . | / | /
COc1ccc(CN2CCN(C(=O)CCC(=O)c3ccc(C)s3)CC2)cc1OC | . | . | . | . | . | / | / | /
SMILES | MC4R barr agon | MC4R antag cAMP | TMEM16A act | HTR2A ag | beta cell repl | TMEM16A inh | MOR ag counter | HTR2A ag conf
O=C(NCc1ccccn1)C1CC(=O)N(C2CCCC2)C1 (centres undefined) | . | . | . | 19.8 | . | . | . | .
Nc1ccn(CC(=O)N[C@H](CO)Cc2c[nH]c3ccccc23)c(=O)n1 | . | . | . | . | . | / | / | /
Cc1ccc(S(=O)(=O)N(C)C[C@@H]2Oc3ncc(C#CCC(C)C)cc3C(=O)N([C@H](C)CO)C[C@H]2C)cc1 | . | . | / | . | / | / | / | /
CC1(C)NC(=S)NC1=S | . | . | . | 17 | / | / | . | .
C[C@H](CO)NC(=O)c1nc[nH]c1C(=O)N[C@H](C)c1ccccc1 | . | . | / | . | / | / | / | /
COc1ccccc1-c1n[nH]c(=S)o1 | . | . | . | . | . | . | / | /
NC(=O)N/N=C/c1ccc(-c2ccc([N+](=O)[O-])cc2)o1 | . | . | . | . | . | . | / | /
CC1CCc2c(sc(Nc3nc4c(F)cccc4s3)c2C(N)=O)C1 (centres undefined) | . | . | . | 19 | . | . | . | .
Cc1cc(C)cc(C(=O)N(c2ccccn2)C(C)c2ccco2)c1 (centres undefined) | . | . | . | . | . | . | / | /
CCc1nc2ccc(C(=O)N3CCN(C(=O)c4ccco4)CC3)cn2c1N(CC)CCOC | . | . | / | . | / | / | / | /
COc1ccc(CCn2c3c(c(=O)[nH]c2=O)C(NC(=O)c2cccs2)(C(F)(F)F)C(=O)N3)cc1OC (centres undefined) | . | . | . | 15 | . | . | . | .
Cn1c(SCC(=O)NC2CCCC2)nnc1C(F)(F)F | . | . | . | . | . | / | / | /
CCCC[C@@H]1CNC(=O)C(=O)N1CCc1cc(C(F)(F)F)cc(C(F)(F)F)c1 | . | . | . | 15.3 | . | . | . | .
CN1CCN(C(=O)c2cc3c(=O)n4ccccc4nc3s2)CC1 | . | . | . | . | . | . | / | /
CCn1c(CNC(=O)c2ccco2)nnc1SCC(=O)Nc1cc(C)c(C)cc1Br | . | . | . | 15 | . | . | 1.0 | .
CCN1CCN(Cc2nnc(-c3ccc(C)cc3)o2)CC1 | . | . | . | 17 | . | . | . | .
Cc1ccc([C@@H]2[C@@H]3C(=O)N(C)C(=O)[C@@H]3[C@]3(C)C(=O)N(Cc4ccccn4)CC(=O)N23)o1 | . | . | . | 16.6 | . | . | . | .
O=C(Nc1nc2c(F)cccc2s1)C1CC1 | . | . | . | . | . | . | / | /
CCOc1cccc(CN2CCCC(C(=O)c3cc(Cl)ccc3OC)C2)c1O (centres undefined) | . | . | . | 23.0 | . | . | . | .
